Data published in article PMC4478078 (Biochemistry, 2015).
Where a chain is given by its changes, count along the chain named.

What was measured:
[1] = target: T1, HO2core (human HO2 residues 1–248) (Homo sapiens, UniProt P30519); test: Fe^3+-heme difference titration with HO2core; format: binding; conditions: read-out: Kd (titrations); 2 μM HO2core; 50 mM Tris pH 8.0, 50 mM KCl, 20 °C, anaerobic; quadratic fit
T1 sequence (P30519 1-248): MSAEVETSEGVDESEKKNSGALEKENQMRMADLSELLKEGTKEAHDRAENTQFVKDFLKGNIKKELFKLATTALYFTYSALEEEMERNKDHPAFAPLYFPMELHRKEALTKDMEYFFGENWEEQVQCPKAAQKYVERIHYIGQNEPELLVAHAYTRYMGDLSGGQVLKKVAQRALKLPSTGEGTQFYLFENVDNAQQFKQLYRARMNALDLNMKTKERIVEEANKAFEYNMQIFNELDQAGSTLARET

[2] = target: T2, HO2tail(C282A)^R (human HO2 residues 213–288, disulfide-reduced) (Homo sapiens, UniProt P30519, C282A); test: Fe^3+-heme difference titration with HO2tail; format: binding; conditions: read-out: Kd (titrations); 10 μM HO2tail(C282A)^R; 50 mM Tris pH 8.0, 50 mM KCl, 20 °C, anaerobic
T2 sequence (P30519 213-288 C282A): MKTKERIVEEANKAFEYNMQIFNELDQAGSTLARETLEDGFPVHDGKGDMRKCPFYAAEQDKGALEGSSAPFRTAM

[3] = target: T3, HO2tail(C265A)^R (human HO2 residues 213–288, disulfide-reduced) (Homo sapiens, UniProt P30519, C265A); test: Fe^3+-heme difference titration with HO2tail; format: binding; conditions: read-out: Kd (titrations); 6 μM HO2tail(C265A)^R; 50 mM Tris pH 8.0, 50 mM KCl, 20 °C, anaerobic
T3 sequence (P30519 213-288 C265A): T2 sequence (P30519 213-288 C282A) with C53A, A70C

HO2tail(C282A)^R [4] = target: T4, HO2tail(C282A)^R (Homo sapiens, UniProt P30519, C282A); test: Fe^3+-heme off rate, apo-H64Y/V68F-myoglobin assay, HO2tail; format: binding; conditions: 2 μM heme-bound protein, 20 μM apo-H64Y/V68F-myoglobin, 20 °C
T4 sequence (P30519 213-288 C282A): T2 sequence (P30519 213-288 C282A)
Procedure, shortened: (§1)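 Disulfide-reduced (TCEP) heme-loaded protein, freed of unbound heme, at 2 μM was mixed with 20 μM apo-H64Y/V68F-myoglobin in 50 mM Tris pH 8.0, 50 mM KCl. Apomyoglobin was prepared by methyl ethyl ketone extraction, dialysed against Tris pH 7.4 with 150 mM KCl, and quantified at 280 nm. Spectra were recorded over time at 20 °C, following the absorbance rise at 600 from heme scavenging.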

HO2tail(C265A)^R [5] = test: as above; format: binding, human; conditions: 2 μM heme-bound protein, 20 μM apo-H64Y/V68F-myoglobin, 20 °C
Procedure, shortened: as §1

HO2tail^R [6] = test: Fe^3+-heme off rate, apo-H64Y/V68F-myoglobin assay, HO2tail^R; format: binding, human; conditions: double-exponential, 20 °C
Procedure, shortened: as §1

[7] = test system: HO2sol^R (human HO2 residues 1–288, disulfide-reduced); test: Fe^3+-heme off rate, apo-H64Y/V68F-myoglobin assay, HO2sol^R; format: binding; conditions: double-exponential, 20 °C
Procedure, shortened: as §1

HO2core = target: T5, HO2core (Homo sapiens, UniProt P30519); test: Fe^3+-heme on rate, anaerobic stopped flow, HO2core; format: binding
T5 sequence (P30519 1-248): T1 sequence (P30519 1-248)
Procedure, shortened: (§2)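 Apoprotein at various concentrations was mixed with Fe3+-heme in 50 mM Tris pH 8.0, 50 mM KCl by stopped-flow inside an anaerobic chamber, 1 cm path, 20 °C, 406 nm. Each kobs is the mean of 5–7 traces fit to a single exponential. Eq 1 fit of kobs versus apoprotein concentration gave k2/k1 and kcoord, with k′heme ≈ kcoord/(k2/k1). Kd is the myoglobin-assay off rate divided by k′heme.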

HO2tail(C282A)^R [8] = target: T4, HO2tail(C282A)^R; test: Fe^3+-heme on rate, anaerobic stopped flow, HO2tail; format: binding
Procedure, shortened: as §2

HO2sol^R [9] = target: T6, HO2sol^R (Homo sapiens, UniProt P30519); test: Fe^3+-heme on rate, anaerobic stopped flow, HO2sol^R; conditions: 406 nm, 20 °C, per observable binding site (two per monomer)
T6 sequence (P30519 1-288): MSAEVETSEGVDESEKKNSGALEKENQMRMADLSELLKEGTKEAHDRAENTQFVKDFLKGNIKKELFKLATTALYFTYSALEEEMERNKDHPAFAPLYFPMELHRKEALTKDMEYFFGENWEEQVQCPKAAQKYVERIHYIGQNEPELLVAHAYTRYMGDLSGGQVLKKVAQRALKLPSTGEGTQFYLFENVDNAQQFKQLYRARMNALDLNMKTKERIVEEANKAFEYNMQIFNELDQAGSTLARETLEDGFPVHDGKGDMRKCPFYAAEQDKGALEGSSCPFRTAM
Procedure, shortened: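 TCEP-reduced apoprotein at various concentrations was mixed with Fe3+-heme in anaerobic 50 mM Tris pH 8.0, 50 mM KCl by stopped-flow within an anaerobic chamber at 20 °C, monitored at 406 nm. Each kobs is an average of 5–7 traces fit to a single exponential. kobs was plotted against the concentration of observable binding sites and fit to eq 1; k′heme ≈ kcoord/(k2/k1).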

HO2tail^R [10] = test: Pyridine hemochrome assay of bound heme, HO2tail^R; format: binding, human; conditions: after 5-fold excess Fe^3+-heme and removal of unbound heme
Procedure, shortened: (§3)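 Protein was reduced with a 25-fold molar excess of TCEP for 1 h anaerobically, desalted into anaerobic 50 mM Tris pH 8.0, 50 mM KCl, then incubated 1 h with excess Fe3+-heme (5-fold molar excess in the general method). The heme stock contained 15% DMSO and 0.1 M NaOH, was filtered and quantified at 385 nm. Unbound heme was removed on a desalting column. Bound heme was measured by pyridine hemochrome (Δε556 28.32 mM−1 cm−1).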

HO2sol^R [11] = target: T6, HO2sol^R; test: Pyridine hemochrome assay of bound heme, HO2sol^R; format: binding; conditions: after 5-fold excess Fe^3+-heme and removal of unbound heme
Procedure, shortened: as §3

HO2tail(C265A)^R [12] = test: Pyridine hemochrome assay of bound heme, HO2tail; format: binding, human; conditions: after excess Fe^3+-heme and removal of unbound heme
Procedure, shortened: as §3

HO2tail(C282A)^R [13] = target: T4, HO2tail(C282A)^R; test: Pyridine hemochrome assay of bound heme, HO2tail; format: binding; conditions: after excess Fe^3+-heme and removal of unbound heme
Procedure, shortened: as §3

HO2tail(C265A/C282A)^R = test: Heme binding to HO2tail; parameters: species or system human; conditions: data not shown
HO2 tail at Cys265 = test: Calculated dissociation equilibrium constant, HO2 tail at Cys265; format: binding, human
[14] = test system: HRI (heme-regulated eukaryotic initiation factor 2α kinase); conditions: cited from earlier work
[15] = fit of eq 1 to kobs vs apoprotein concentration
[16] = read-out: Kd (k-heme/k′heme), calculated from off and on rates

In the case of `C=CC1=C(C)c2cc3[n-]c(cc4[n-]c(cc5nc(cc1n2)C(C)=C5C=C)c(C)c4CCC(=O)O)c(CCC(=O)O)c3C.[Fe+2]` [Fe^3+-heme], the Kd [1] is reported as 14 ± 4 nM, the Kd [2] is reported as 90 ± 30 nM and the Kd [3] is reported as 900 ± 300 nM. For the same compound, the “k-heme (off rate)” value (HO2tail(C282A)^R [4]) was 0.0023 ± 0.0001 s⁻¹, the “k-heme (off rate)” value (HO2tail(C265A)^R [5]) was 0.0055 ± 0.0005 s⁻¹ and the “k-heme (off rate), fast phase” value (HO2tail^R [6]; fast phase, assigned to Cys282) was 0.0086 ± 0.003 s⁻¹. For the same compound, the “k-heme (off rate), slow phase” value (HO2tail^R [6]; slow phase, assigned to Cys265) was 0.0023 ± 0.0004 s⁻¹, the “k-heme (off rate), fast phase” value ([7]; fast phase, assigned to Cys265) was 0.0031 ± 0.0002 s⁻¹ and the “k-heme (off rate), slow phase” value ([7]; slow phase, assigned to His45 at the core) was 0.00054 ± 0.00006 s⁻¹. For the same compound, the “k′heme (apparent second-order rate constant, kcoord/(k2/k1))” value (“k′heme” for short) (HO2core; 406 nm, 20 °C, anaerobic) was 6.4e+06 M⁻¹ s⁻¹, the k2/k1 (HO2core; [15]) was 14.1 ± 0.3 µM and the kcoord (HO2core; [15]) was 91 ± 1 s⁻¹. For the same compound, the Kd (HO2core; [16]) was 0.2 nM, the “k′heme” value (HO2tail(C282A)^R [8]; 406 nm, 20 °C, anaerobic) was 7.6e+06 M⁻¹ s⁻¹ and the k2/k1 (HO2tail(C282A)^R [8]; [15]) was 14 ± 4 µM. For the same compound, the kcoord (HO2tail(C282A)^R [8]; [15]) was 110 ± 10 s⁻¹, the Kd (HO2tail(C282A)^R [8]; [16]) was 0.3 nM and the “k′heme” value (HO2sol^R [9]) was 6.9e+06 M⁻¹ s⁻¹. The “hemes bound per monomer of protein” value (HO2tail^R [10]) was 1.4 ± 0.3 hemes per monomer of protein, the “hemes bound per monomer of protein” value (HO2sol^R [11]) was 2.1 ± 0.1 hemes per monomer of protein and the “heme bound per monomer of protein” value (HO2tail(C265A)^R [12]) was 0.74 ± 0.03 heme per monomer of protein. For the same compound, the “heme bound per monomer of protein” value (HO2tail(C282A)^R [13]) was 0.8 ± 0.2 heme per monomer of protein, the “Fe^3+-heme binding (in words)” value (HO2tail(C265A/C282A)^R) was “did not bind” and the “difference in binding affinity between the sites (core His45 vs tail Cys265)” value (HO2 tail at Cys265; Fe^3+-heme difference titrations) was ~ 6 fold. The “difference in binding affinity between the sites (core His45 vs tail Cys265)” value (HO2 tail at Cys265; kinetic experiments) was 2–5 fold and the off rate [14] was 0.0015 s⁻¹.
